Experimental data from ChEMBL document CHEMBL3259517, “Synthesis and evaluation of phosphorus containing, specific CDK9/CycT1 inhibitors” (J Med Chem, 2014).

Experiments:
CDK9/cyclin T1 = CDK9/cyclin T1 (Homo sapiens, UniProt P50750); assay: Inhibition of CDK9/CycT1 (unknown origin) using TAMRA-Rbtide and ATP as substrate after 1 hr; assay type: protein-complex assay
[1] = target: Cyclin-dependent kinase 2/cyclin E1 (Homo sapiens) (UniProt P24864+P24941); assay: Inhibition of CDK2/CycE (unknown origin) using FAM labeled peptide as substrate at 10 uM by IMAP FAM FP assay; assay type: protein-complex assay
How it was run: (§1)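 Run by contract partners as an IMAP fluorescence polarization assay. […] Enzyme amount was set to give 50% substrate turnover. Compounds were added in DMSO, IMAP binding solution added after the kinase step, then FP read.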

[2] = target: Cyclin-dependent kinase 4/cyclin D1 (Homo sapiens) (UniProt P11802+P24385); assay: Inhibition of CDK4/CycD1 (unknown origin) using FAM labeled peptide as substrate at 10 uM by IMAP FAM FP assay; assay type: protein-complex assay; how it was run: as §1
[3] = test system: Human immunodeficiency virus 1; assay: Antiviral activity against HIV1 HTLV-3B infected in human MT4 cells assessed as inhibition of virus proliferation by measuring host cell viability at 1250 nM relative to control; assay type: functional
How it was run: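 HIV-1 HTLV-IIIB (3400 TCID50/mL per well; titre set by virus yield assay) infected MT4 cells, 2−3 × 10⁴/well in RPMI1640 with 10% FCS, penicillin and streptomycin, cultured as for the 7-day viability assay (37 °C, 5% CO2). Test compounds were at 1250 nM and AZT control at 25 nM. Read-out was MTT (4 h, DMSO, A540), given relative to infected untreated cells (100%).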

[4] = Cytotoxicity against human MT4 cells assessed as cell viability at 1250 nM after 7 days by MTT assay relative to control; assay type: cell-based; settings: read-out: Activity
How it was run: (§2)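 MT4 cells (2−3 × 10⁴/well) in RPMI1640 with 10% FCS, penicillin and streptomycin, exposed to compound at 2500 or 1250 nM for 7 days at 37 °C, 5% CO2. MTT added for 4 h, supernatant removed, formazan dissolved in DMSO, absorbance read at 540 nm. Viability expressed relative to untreated cells (100%).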

[5] = Cytotoxicity against human MT4 cells assessed as cell viability at 2500 nM after 7 days by MTT assay relative to control; assay type: cell-based; settings: read-out: Activity; how it was run: as §2

CDK9/cyclin T1, sequence (O60563 whole entry): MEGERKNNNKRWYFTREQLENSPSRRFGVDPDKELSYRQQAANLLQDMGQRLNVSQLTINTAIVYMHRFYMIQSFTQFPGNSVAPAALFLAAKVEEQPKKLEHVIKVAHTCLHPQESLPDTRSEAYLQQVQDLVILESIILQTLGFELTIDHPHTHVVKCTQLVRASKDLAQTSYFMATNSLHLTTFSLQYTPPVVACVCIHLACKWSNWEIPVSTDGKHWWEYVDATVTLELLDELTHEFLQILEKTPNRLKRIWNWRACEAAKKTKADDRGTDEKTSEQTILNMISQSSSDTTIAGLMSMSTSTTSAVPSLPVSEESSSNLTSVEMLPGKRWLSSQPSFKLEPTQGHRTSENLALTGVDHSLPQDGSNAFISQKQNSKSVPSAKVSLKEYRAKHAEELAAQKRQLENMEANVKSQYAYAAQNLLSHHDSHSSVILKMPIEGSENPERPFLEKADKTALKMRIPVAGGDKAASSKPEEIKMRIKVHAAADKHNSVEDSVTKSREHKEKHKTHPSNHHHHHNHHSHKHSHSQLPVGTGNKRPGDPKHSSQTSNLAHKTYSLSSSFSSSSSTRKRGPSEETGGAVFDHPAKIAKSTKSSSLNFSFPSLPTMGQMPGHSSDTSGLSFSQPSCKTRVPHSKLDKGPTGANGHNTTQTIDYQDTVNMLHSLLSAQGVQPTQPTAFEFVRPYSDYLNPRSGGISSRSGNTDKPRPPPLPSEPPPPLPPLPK
CDK9/cyclin T1, sequence (P50750 whole entry): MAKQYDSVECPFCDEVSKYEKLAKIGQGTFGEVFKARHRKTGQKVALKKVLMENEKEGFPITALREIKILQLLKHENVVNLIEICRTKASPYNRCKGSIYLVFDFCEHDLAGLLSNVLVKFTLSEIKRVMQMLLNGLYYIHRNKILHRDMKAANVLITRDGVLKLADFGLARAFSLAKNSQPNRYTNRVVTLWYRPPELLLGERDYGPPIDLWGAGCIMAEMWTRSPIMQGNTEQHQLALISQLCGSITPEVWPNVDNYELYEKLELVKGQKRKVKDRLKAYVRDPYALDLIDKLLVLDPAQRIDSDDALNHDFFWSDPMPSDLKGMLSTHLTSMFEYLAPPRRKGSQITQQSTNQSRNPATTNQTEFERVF

Compound	IC50 (CDK9/cyclin T1) [µM]	other results
CCOP(=O)(OCC)c1cccc(Nc2cc(-c3cccc([N+](=O)[O-])c3)ncn2)c1	> 10	
CCCP(=O)(OCC)c1ccc(Nc2cc(-c3cccc([N+](=O)[O-])c3)ncn2)cc1 (stereo not given)	> 10	
CCOP(=O)(Cc1ccc(Nc2cc(-c3cccc(N)c3)ncn2)cc1)OCC	3.11	inhibition [1]: 14%; inhibition [2]: 30%
CCCP(=O)(Cc1cccc(Nc2cc(-c3cccc(N)c3)ncn2)c1)OCC (stereo not given)	0.682	
O=[N+]([O-])c1cccc(-c2cc(Nc3ccc(CP(=O)(O)O)cc3)ncn2)c1	2.1	
CCOP(=O)(OCC)c1ccc(Nc2cc(-c3ccccc3OC)ncn2)cc1	1.02	inhibition [1]: 69%; inhibition [2]: 22%
CCOP(=O)(OCC)C(O)c1cccc(Nc2cc(-c3cccc(N)c3)ncn2)c1 (stereo not given)	1.4	
CCOP(=O)(Cc1cccc(Nc2cc(-c3cccc(N)c3)ncn2)c1)c1ccccc1 (stereo not given)	1.02	
CCOP(=O)(OCC)C(O)c1ccc(Nc2cc(-c3ccccc3OC)ncn2)cc1 (stereo not given)	0.51	inhibition [1]: 94%; inhibition [2]: 68%
CCOP(=O)(CC)Cc1ccc(Nc2cc(-c3ccccc3OC)ncn2)cc1 (stereo not given)	0.743	
CCOP(=O)(Oc1cccc(Nc2cc(-c3cccc([N+](=O)[O-])c3)ncn2)c1)c1ccccc1 (stereo not given)	> 10	
CCCP(=O)(Cc1ccc(Nc2cc(-c3cccc(N)c3)ncn2)cc1)OCC (stereo not given)	7.47	
CCCP(=O)(Cc1ccc(Nc2cc(-c3cccc([N+](=O)[O-])c3)ncn2)cc1)OCC (stereo not given)	5.53	
CCOP(=O)(CC)Cc1ccc(Nc2cc(-c3cccc(N)c3)ncn2)cc1 (stereo not given)	7.53	
CCP(=O)(O)Cc1cccc(Nc2cc(-c3ccccc3OCc3ccccc3)ncn2)c1	0.163	Host cell viability relative to infected untreated cells [3]: 124%; viability at 168 h, 1.25 µM [4]: 110%; viability at 168 h, 2.5 µM [5]: 104%
CCOP(=O)(CC)Cc1cc(Nc2cc(-c3ccccc3OC)ncn2)ccc1C (stereo not given)	0.366	
CCOP(=O)(CC)c1cccc(Nc2cc(-c3cccc([N+](=O)[O-])c3)ncn2)c1 (stereo not given)	> 10	
CCOP(=O)(Cc1cccc(Nc2cc(-c3cccc(N)c3)ncn2)c1)OCC	0.332	Host cell viability relative to infected untreated cells [3]: 96%
Nc1cccc(-c2cc(Nc3ccc(P(=O)(O)O)cc3)ncn2)c1	3.32	inhibition [1]: 98%; inhibition [2]: 67%
CCOP(=O)(Cc1cc(Nc2cc(-c3ccccc3OC)ncn2)ccc1C)OCC	5.22	
CCOP(=O)(CC)c1ccc(Nc2cc(-c3cccc([N+](=O)[O-])c3)ncn2)cc1 (stereo not given)	> 10	
CCOP(=O)(CC)c1cccc(Nc2cc(-c3cccc(N)c3)ncn2)c1 (stereo not given)	9.8	

Compound	IC50 (CDK9/cyclin T1) [µM]	other results
CCOP(=O)(c1ccccc1)c1ccc(Nc2cc(-c3cccc(N)c3)ncn2)cc1 (stereo not given)	6.5	
CCOP(=O)(Oc1cccc(Nc2cc(-c3cccc(N)c3)ncn2)c1)c1ccccc1 (stereo not given)	5.33	
CCOP(=O)(CC)Cc1cccc(Nc2cc(-c3ccccc3OCc3ccccc3)ncn2)c1 (stereo not given)	0.212	Host cell viability relative to infected untreated cells [3]: 135%; viability at 168 h, 1.25 µM [4]: 98%; viability at 168 h, 2.5 µM [5]: 94%
CN1CC[C@H](c2c(O)cc(O)c3c(=O)cc(-c4ccccc4Cl)oc23)[C@H](O)C1		inhibition [1]: 99%; inhibition [2]: 84%
CCOP(=O)(Oc1ccc(Nc2cc(-c3ccccc3OC)ncn2)cc1)c1ccccc1 (stereo not given)	2.84	
CCCP(=O)(Cc1cccc(Nc2cc(-c3ccccc3OCc3ccccc3)ncn2)c1)OCC (stereo not given)	0.143	Host cell viability relative to infected untreated cells [3]: 148%; viability at 168 h, 1.25 µM [4]: 86%; viability at 168 h, 2.5 µM [5]: 93%
CCCP(=O)(Cc1cccc(Nc2cc(-c3cccc([N+](=O)[O-])c3)ncn2)c1)OCC (stereo not given)	8.06	
O=[N+]([O-])c1cccc(-c2cc(Nc3cccc(P(=O)(O)O)c3)ncn2)c1	4.1	
CCOP(=O)(CC)c1ccc(Nc2cc(-c3cccc(N)c3)ncn2)cc1 (stereo not given)	> 10	
CCOP(=O)(CC)Cc1cc(Nc2cc(-c3cccc(N)c3)ncn2)ccc1C (stereo not given)	0.346	
CCOP(=O)(OCC)c1ccc(Nc2cc(-c3cccc([N+](=O)[O-])c3)ncn2)cc1	> 10	
CCOP(=O)(Oc1cc(Nc2cc(-c3ccccc3OC)ncn2)ccc1C)c1ccccc1 (stereo not given)	4.14	inhibition [1]: 8%; inhibition [2]: 19%
CCOP(=O)(CC)Cc1ccc(Nc2cc(-c3cccc([N+](=O)[O-])c3)ncn2)cc1 (stereo not given)	7.77	
CCCP(=O)(Cc1cccc(Nc2cc(-c3ccccc3Oc3ccccc3)ncn2)c1)OCC (stereo not given)	0.601	
CCCP(=O)(Cc1ccc(Nc2cc(-c3ccccc3OC)ncn2)cc1)OCC (stereo not given)	0.652	
CCOP(=O)(Cc1cccc(Nc2cc(-c3ccccc3OC)ncn2)c1)OCC	0.333	viability at 168 h, 1.25 µM [4]: 91%; viability at 168 h, 2.5 µM [5]: 100%
CCCP(=O)(Cc1cccc(Nc2cc(-c3ccccc3CC)ncn2)c1)OCC (stereo not given)	> 10	
CCOP(=O)(Oc1cccc(Nc2cc(-c3ccccc3OC)ncn2)c1)c1ccccc1 (stereo not given)	3.1	
CCCP(=O)(OCC)c1ccc(Nc2cc(-c3cccc(N)c3)ncn2)cc1 (stereo not given)	> 10	
CCOP(=O)(c1ccccc1)c1ccc(Nc2cc(-c3ccccc3OC)ncn2)cc1 (stereo not given)	0.523	
COc1ccccc1-c1cc(Nc2ccc(P(=O)(O)O)cc2)ncn1	0.58	
CCOP(=O)(OCC)c1ccc(Nc2cc(-c3cccc(N)c3)ncn2)cc1	> 10	inhibition [1]: 18%; inhibition [2]: 35%

Compound	IC50 (CDK9/cyclin T1) [µM]	other results
Nc1cccc(-c2cc(Nc3ccc(CP(=O)(O)O)cc3)ncn2)c1	1.13	
CCOP(=O)(OCC)c1cccc(Nc2cc(-c3ccccc3OC)ncn2)c1	1.04	
CCOP(=O)(CC)Cc1cccc(Nc2cc(-c3cccc([N+](=O)[O-])c3)ncn2)c1 (stereo not given)	6.43	
CCCP(=O)(Cc1cccc(Nc2cc(-c3ccc(F)cc3OC)ncn2)c1)OCC (stereo not given)	0.186	
CCOP(=O)(Cc1cccc(Nc2cc(-c3cccc([N+](=O)[O-])c3)ncn2)c1)OCC	9.87	
CCOP(=O)(Cc1ccc(Nc2cc(-c3ccccc3OC)ncn2)cc1)OCC	0.49	inhibition [1]: 77%; inhibition [2]: 51%
CCCP(=O)(Cc1cccc(Nc2cc(-c3ccc(OC)cc3)ncn2)c1)OCC (stereo not given)	5.41	
CCOP(=O)(CC)c1ccc(Nc2cc(-c3ccccc3OC)ncn2)cc1 (stereo not given)	0.418	
CCOP(=O)(OCC)C(O)c1cccc(Nc2cc(-c3cccc([N+](=O)[O-])c3)ncn2)c1 (stereo not given)	> 10	
CCCP(=O)(Cc1cccc(Nc2cc(-c3ccccc3OC(C)C)ncn2)c1)OCC (stereo not given)	0.21	
CCOP(=O)(CC)c1cccc(Nc2cc(-c3ccccc3OC)ncn2)c1 (stereo not given)	0.842	
CCOP(=O)(Cc1cccc(Nc2cc(-c3ccccc3OC)ncn2)c1)c1ccccc1 (stereo not given)	0.517	
CCCP(=O)(Cc1cccc(Nc2cc(-c3cccc(OCc4ccccc4)c3)ncn2)c1)OCC (stereo not given)	> 10	
CCCP(=O)(Cc1cccc(Nc2cc(-c3cccc(OC)c3OC)ncn2)c1)OCC (stereo not given)	2.39	
CCOP(=O)(Cc1cccc(Nc2cc(-c3cccc([N+](=O)[O-])c3)ncn2)c1)c1ccccc1 (stereo not given)	> 10	
CCOP(=O)(CC)Cc1cc(Nc2cc(-c3cccc([N+](=O)[O-])c3)ncn2)ccc1C (stereo not given)	7.02	
CCOP(=O)(Nc1cc(Nc2cc(-c3ccccc3OC)ncn2)ccc1C)c1ccccc1 (stereo not given)	5.24	inhibition [1]: 19%; inhibition [2]: 18%
CCOP(=O)(c1ccccc1)c1ccc(Nc2cc(-c3cccc([N+](=O)[O-])c3)ncn2)cc1 (stereo not given)	> 10	
CCCP(=O)(Cc1cccc(Nc2cc(-c3cccc(OC)c3)ncn2)c1)OCC (stereo not given)	6.94	
CCOP(=O)(Cc1ccc(Nc2cc(-c3cccc([N+](=O)[O-])c3)ncn2)cc1)OCC	> 10	
CCCP(=O)(OCC)c1ccc(Nc2cc(-c3ccccc3OC)ncn2)cc1 (stereo not given)	1.15	
CCOP(=O)(OCC)C(O)c1ccc(Nc2cc(-c3cccc([N+](=O)[O-])c3)ncn2)cc1 (stereo not given)	4.58	
